Measurements from ChEMBL document CHEMBL1156822, “Isosorbide-2-benzyl carbamate-5-salicylate, a peripheral anionic site binding subnanomolar selective butyrylcholinesterase inhibitor” (J Med Chem, 2010).

How the values were obtained:
Cholinesterase [1] = biological target: T1, Cholinesterase (Homo sapiens, UniProt P06276); experiment: Inhibition of BuChE in human liver microsomes
[2] = Selectivity for human BuChe over electric eel AChE type 6S
[3] = biological target: Acetylcholinesterase (Electrophorus electricus) (UniProt O42275); experiment: Inhibition of electric eel AChE type 6S at 100 uM
Acetylcholinesterase (Electrophorus electricus), sequence (O42275 24-633 limits assumed): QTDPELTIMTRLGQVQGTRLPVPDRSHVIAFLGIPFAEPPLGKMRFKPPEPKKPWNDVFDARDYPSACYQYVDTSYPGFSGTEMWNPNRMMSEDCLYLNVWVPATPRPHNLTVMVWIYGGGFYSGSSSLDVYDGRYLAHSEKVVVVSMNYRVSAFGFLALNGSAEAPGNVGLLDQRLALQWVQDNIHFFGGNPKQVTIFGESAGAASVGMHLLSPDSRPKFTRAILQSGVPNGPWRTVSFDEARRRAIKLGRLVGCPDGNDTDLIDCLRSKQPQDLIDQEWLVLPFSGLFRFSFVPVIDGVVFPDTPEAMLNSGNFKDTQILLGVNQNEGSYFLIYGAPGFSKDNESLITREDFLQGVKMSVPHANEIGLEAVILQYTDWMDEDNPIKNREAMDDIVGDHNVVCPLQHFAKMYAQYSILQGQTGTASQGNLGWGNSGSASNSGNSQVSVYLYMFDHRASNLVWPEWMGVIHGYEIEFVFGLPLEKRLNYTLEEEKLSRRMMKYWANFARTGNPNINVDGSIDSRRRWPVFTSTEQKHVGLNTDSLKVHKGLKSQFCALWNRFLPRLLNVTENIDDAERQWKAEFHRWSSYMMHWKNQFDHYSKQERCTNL
Procedure, shortened: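 Electric eel AChE (type VI-S) in pH 8.0 phosphate buffer was preincubated for 30 min at 37 °C with test compound added from a 2 mmol MeCN stock. Ellman read-out followed, with final DTNB 0.3 mmol and acetylthiocholine 0.5 mmol.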

Cholinesterase [4] = biological target: T1, Cholinesterase; experiment: Inhibition of BuChE in human liver microsomes assessed as dissociation constant for Michaelis complex formation by enzyme kinetic study; conditions: Microsome
Plasma [5] = experiment: Metabolic stability in 33% mouse plasma assessed as compound hydrolysis after 1 hr by HPLC; type: ADME, cell-free
Procedure, shortened: (§1)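 The ester (1 × 10^-4 M) was incubated in human plasma solution (33-50%), mouse plasma (33%) or mouse liver homogenate. Remaining intact ester was measured by HPLC as a function of time over 1 h.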

Plasma [6] = experiment: Metabolic stability in 33% human plasma assessed as compound hydrolysis after 1 hr by HPLC; type: ADME, cell-free; procedure, shortened: as §1
[7] = Inhibition of human BuChE D70G mutant assessed as dissociation constant for Michaelis complex formation by enzyme kinetic study
Procedure, shortened: (§2)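 Wild-type human BuChE (lyophilised, dissolved in pH 8.0 phosphate buffer) or recombinant mutants. Final concentrations: enzyme 0.05 U mL^-1, DTNB 0.3 mmol, butyrylthiocholine 0.5 mmol. Inhibitor at various concentrations was mixed with enzyme at time 0. Aliquots taken at successive times were read at 412 nm over 30 s, in at least two wells each. k_obs came from a first-order fit, and K_c from a nonlinear fit of k_obs against inhibitor concentration.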

Homo sapiens [8] = organism: Homo sapiens; experiment: Inhibition of human BuChE Y332A mutant assessed as dissociation constant for Michaelis complex formation by enzyme kinetic study; procedure, shortened: as §2
Liver = experiment: Metabolic stability in 33% mouse liver homogenate assessed as compound hydrolysis after 1 hr by HPLC; type: ADME, tissue-based; conditions: tissue homogenate; procedure, shortened: as §1
[9] = biological target: Acetylcholinesterase (Homo sapiens) (UniProt P22303); experiment: Inhibition of human erythrocyte AChE at 100 uM
Acetylcholinesterase (Homo sapiens), sequence (P22303 whole entry): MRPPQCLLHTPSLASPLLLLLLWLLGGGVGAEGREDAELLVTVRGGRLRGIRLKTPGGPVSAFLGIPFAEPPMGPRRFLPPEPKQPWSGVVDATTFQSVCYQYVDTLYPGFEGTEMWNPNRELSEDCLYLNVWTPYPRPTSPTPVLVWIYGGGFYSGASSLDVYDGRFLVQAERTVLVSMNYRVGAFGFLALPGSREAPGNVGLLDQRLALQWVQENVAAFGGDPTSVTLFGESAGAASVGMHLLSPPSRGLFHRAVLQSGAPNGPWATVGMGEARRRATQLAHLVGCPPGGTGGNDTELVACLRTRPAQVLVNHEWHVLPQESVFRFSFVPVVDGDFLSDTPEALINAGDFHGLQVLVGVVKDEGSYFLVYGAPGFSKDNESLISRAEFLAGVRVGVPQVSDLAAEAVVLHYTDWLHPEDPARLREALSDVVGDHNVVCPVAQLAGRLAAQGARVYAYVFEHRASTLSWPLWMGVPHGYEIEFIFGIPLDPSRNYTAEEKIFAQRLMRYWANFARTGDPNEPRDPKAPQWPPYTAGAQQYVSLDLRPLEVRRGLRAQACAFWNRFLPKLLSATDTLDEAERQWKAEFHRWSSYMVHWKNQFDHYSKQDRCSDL

Cocaine esterase = biological target: T2, Cocaine esterase (Homo sapiens, UniProt O00748); experiment: Inhibition of human CES2-mediated pNPA substrate turnover
T2 sequence (O00748 whole entry): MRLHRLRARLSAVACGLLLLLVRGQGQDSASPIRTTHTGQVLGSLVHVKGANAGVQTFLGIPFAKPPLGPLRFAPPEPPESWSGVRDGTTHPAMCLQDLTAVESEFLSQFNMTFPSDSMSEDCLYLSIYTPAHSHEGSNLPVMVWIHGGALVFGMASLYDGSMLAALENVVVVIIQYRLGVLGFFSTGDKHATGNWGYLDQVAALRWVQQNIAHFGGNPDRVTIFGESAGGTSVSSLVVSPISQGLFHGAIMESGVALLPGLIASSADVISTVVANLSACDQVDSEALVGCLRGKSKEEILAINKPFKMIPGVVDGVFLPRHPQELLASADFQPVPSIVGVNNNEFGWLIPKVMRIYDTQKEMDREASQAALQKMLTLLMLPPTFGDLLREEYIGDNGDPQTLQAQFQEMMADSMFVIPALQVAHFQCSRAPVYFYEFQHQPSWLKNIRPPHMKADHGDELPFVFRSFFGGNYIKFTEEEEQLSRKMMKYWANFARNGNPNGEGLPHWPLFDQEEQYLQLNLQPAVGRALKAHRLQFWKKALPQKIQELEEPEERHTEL
Procedure, shortened: (§3)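 Source: pooled human liver microsomes (CES1) or human intestinal microsomes (CES2). The microsomes were preincubated with inhibitor at 50 nM-200 μM in 50 mM Tris-HCl pH 7.4 for 30 min at 37 °C. Substrate was pNPA at 3 mM final. p-Nitrophenol release was read at 405 nm. Rates were corrected for spontaneous-hydrolysis blanks, with four independent measurements per concentration. IC50 came from nonlinear sigmoidal curve fit.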

Homo sapiens [10] = organism: Homo sapiens; experiment: Inhibition of human BuChE D70G/Y332A mutant assessed as dissociation constant for Michaelis complex formation by enzyme kinetic study; procedure, shortened: as §2
Liver carboxylesterase 1 = biological target: T3, Liver carboxylesterase 1 (Homo sapiens, UniProt P23141); experiment: Inhibition of human CES1-mediated pNPA substrate turnover; procedure, shortened: as §3
T3 sequence (P23141 whole entry): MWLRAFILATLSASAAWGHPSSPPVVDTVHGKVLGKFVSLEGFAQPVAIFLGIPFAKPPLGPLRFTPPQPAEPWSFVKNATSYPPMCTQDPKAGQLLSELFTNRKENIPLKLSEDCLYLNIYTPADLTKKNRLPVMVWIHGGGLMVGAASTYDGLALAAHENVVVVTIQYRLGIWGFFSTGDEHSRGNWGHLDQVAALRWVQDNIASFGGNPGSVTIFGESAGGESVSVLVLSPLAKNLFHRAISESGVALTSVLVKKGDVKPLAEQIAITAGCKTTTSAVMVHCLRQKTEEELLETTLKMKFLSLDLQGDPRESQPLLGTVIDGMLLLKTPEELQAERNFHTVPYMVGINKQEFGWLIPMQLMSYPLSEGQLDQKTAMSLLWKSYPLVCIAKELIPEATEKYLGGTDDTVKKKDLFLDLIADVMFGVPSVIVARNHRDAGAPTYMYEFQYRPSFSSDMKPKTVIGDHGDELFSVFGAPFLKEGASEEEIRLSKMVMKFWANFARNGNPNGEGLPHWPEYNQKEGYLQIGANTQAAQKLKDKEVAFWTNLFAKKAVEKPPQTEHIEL

Homo sapiens [11] = organism: Homo sapiens; experiment: Selectivity for human BuChe over human CES2

T1 sequence (P06276 whole entry): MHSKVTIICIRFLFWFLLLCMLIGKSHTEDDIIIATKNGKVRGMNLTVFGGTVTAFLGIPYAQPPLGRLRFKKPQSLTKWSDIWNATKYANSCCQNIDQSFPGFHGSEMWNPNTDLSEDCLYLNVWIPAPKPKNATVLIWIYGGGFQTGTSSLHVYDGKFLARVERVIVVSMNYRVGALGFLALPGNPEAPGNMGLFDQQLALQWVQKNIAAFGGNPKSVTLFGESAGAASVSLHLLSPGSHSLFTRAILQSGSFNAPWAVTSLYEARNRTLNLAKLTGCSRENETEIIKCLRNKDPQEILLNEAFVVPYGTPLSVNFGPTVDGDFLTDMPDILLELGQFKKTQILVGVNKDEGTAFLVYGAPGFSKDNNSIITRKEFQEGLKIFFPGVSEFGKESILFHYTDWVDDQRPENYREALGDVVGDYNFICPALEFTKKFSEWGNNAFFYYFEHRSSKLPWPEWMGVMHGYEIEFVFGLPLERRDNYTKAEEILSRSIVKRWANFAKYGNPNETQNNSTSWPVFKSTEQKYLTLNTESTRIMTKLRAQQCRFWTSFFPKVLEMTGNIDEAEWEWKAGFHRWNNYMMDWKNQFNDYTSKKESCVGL

| Compound | IC50 (Cholinesterase [1]) [nM] | Ratio [2] | inhibition [3] [%] | Activity (Cholinesterase [4]) [µM] | further results |
| --- | --- | --- | --- | --- | --- |
| O=C(NCc1ccccc1)O[C@H]1CO[C@H]2[C@@H]1OC[C@H]2OC(=O)c1cccc(O)c1 | 16 | > 6250 | 0 |  |  |
| Nc1ccccc1C(=O)O[C@@H]1CO[C@H]2[C@@H]1OC[C@@H]2OC(=O)NCc1ccccc1 | 27 | > 3700 | 0 |  |  |
| O=C(NCc1ccccc1)O[C@H]1CO[C@H]2[C@@H]1OC[C@H]2OC(=O)c1ccc(-c2ccccc2)cc1 |  |  |  | 0.4 |  |
| Nc1ccc(C(=O)O[C@@H]2CO[C@H]3[C@@H]2OC[C@@H]3OC(=O)NCc2ccccc2)cc1 | 297 | 336 | 33 |  |  |
| O=C(NCc1ccccc1)O[C@H]1CO[C@H]2[C@@H]1OC[C@H]2OC(=O)c1ccccc1O | 0.15 | > 660000 | 47 | 0.01 | Stability (Plasma [5]): Stable; Stability (Plasma [6]): Stable; Activity [7]: 0.067 µM; Activity (Homo sapiens [8]): 0.05 µM; Stability (Liver): Stable; inhibition [9]: 52%; IC50 (Cocaine esterase): 3420 nM; Activity (Homo sapiens [10]): 0.445 µM; Activity (Liver carboxylesterase 1): Not Active; Ratio IC50 (Homo sapiens [11]): 22800 |
| O=C(NCc1ccccc1)O[C@H]1CO[C@H]2[C@@H]1OC[C@H]2OC(=O)c1ccc(O)cc1 | 323 | > 309 | 0 |  |  |
| O=C(NCc1ccccc1)O[C@H]1CO[C@H]2[C@@H]1OC[C@H]2OC(=O)c1cccc([N+](=O)[O-])c1 | 32 | > 3120 | 0 |  |  |
| O=C(O[C@@H]1CO[C@H]2[C@@H]1OC[C@@H]2OC(=O)N1CCOCC1)c1ccccc1O | 1060 | > 95 | 12 |  |  |
| Cc1ccccc1C(=O)O[C@@H]1CO[C@H]2[C@@H]1OC[C@@H]2OC(=O)NCc1ccccc1 | 1.2 | > 83300 | 26 | 0.248 |  |
| CN(C)C(=O)O[C@H]1CO[C@H]2[C@@H]1OC[C@H]2OC(=O)c1ccccc1O | 6.4 | > 15600 | 0 |  |  |
| CCCCNC(=O)O[C@H]1CO[C@H]2[C@@H]1OC[C@H]2OC(=O)c1ccccc1 | 72 |  |  | 2.57 | Activity [7]: 2.7 µM; Activity (Homo sapiens [8]): 1.3 µM; Activity (Homo sapiens [10]): 5.3 µM |
| O=C(NCc1ccccc1)O[C@H]1CO[C@H]2[C@@H]1OC[C@H]2OC(=O)c1ccccc1[N+](=O)[O-] | 18 | > 5560 | 0 |  |  |
| Nc1cccc(C(=O)O[C@@H]2CO[C@H]3[C@@H]2OC[C@@H]3OC(=O)NCc2ccccc2)c1 | 86 | > 1170 | 0 |  |  |
| O=C(NCc1ccccc1)O[C@H]1CO[C@H]2[C@@H]1OC[C@H]2OC(=O)c1ccc([N+](=O)[O-])cc1 | 117 | > 854 | 27 |  |  |
| O=C(NCc1ccccc1)O[C@H]1CO[C@H]2[C@@H]1OC[C@H]2OC(=O)c1ccccc1 |  |  |  |  | Activity [7]: 2.4 µM; Activity (Homo sapiens [8]): 1.5 µM; Activity (Homo sapiens [10]): 6.4 µM |
| O=Nc1ccccc1C(=O)O[C@@H]1CO[C@H]2[C@@H]1OC[C@@H]2OC(=O)NCc1ccccc1 | 39 | > 2560 | 0 |  |  |
| CCN(CC)C(=O)O[C@H]1CO[C@H]2[C@@H]1OC[C@H]2OC(=O)c1ccccc1O | 2610 | > 38 | 0 |  |  |
| O=C(NCc1ccccc1)O[C@H]1CO[C@H]2[C@@H]1OC[C@H]2O |  |  |  | 18.7 |  |
| O=C(NCc1ccccc1)O[C@H]1CO[C@H]2[C@@H]1OC[C@H]2OC(=O)c1cccnc1 |  |  |  | 1.9 |  |
| CCNC(=O)O[C@H]1CO[C@H]2[C@@H]1OC[C@H]2OC(=O)c1ccccc1O | 9.6 | > 10400 | 16 | 0.075 | Activity [7]: 0.32 µM; Activity (Homo sapiens [8]): 0.42 µM; Activity (Homo sapiens [10]): 2.26 µM |
